Reference: ChEMBL document CHEMBL1938394, “Time-dependent slowly-reversible inhibition of monoamine oxidase A by N-substituted 1,2,3,6-tetrahydropyridines” (Bioorg Med Chem, 2011)

What was measured:
[1] = biological target: T1, Amine oxidase [flavin-containing] B (Homo sapiens, UniProt P27338); experiment: Inhibition of human recombinant MAOB expressed in insect cells using benzylamine hydrochloride as substrate after 30 mins
T1 sequence (P27338 whole entry): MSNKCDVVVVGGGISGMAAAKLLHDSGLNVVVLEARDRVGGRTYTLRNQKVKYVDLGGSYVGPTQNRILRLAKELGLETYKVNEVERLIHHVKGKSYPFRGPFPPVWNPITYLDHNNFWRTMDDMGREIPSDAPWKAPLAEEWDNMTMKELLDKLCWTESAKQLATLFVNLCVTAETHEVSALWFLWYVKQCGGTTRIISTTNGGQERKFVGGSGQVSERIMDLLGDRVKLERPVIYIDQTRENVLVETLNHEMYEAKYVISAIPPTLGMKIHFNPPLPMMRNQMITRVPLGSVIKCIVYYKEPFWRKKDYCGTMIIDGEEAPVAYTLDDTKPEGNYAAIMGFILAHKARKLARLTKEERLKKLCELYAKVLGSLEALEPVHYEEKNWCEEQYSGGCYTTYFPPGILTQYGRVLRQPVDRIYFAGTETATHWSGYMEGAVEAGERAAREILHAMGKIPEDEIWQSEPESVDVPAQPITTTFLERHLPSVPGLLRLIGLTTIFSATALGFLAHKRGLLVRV
In short: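 Human recombinant MAO-B (0.01 mg/mL) in 0.1 M isotonic phosphate buffer pH 7.4, inhibitor 0–7000 µM, benzylamine 1000 µM final, 30 min at 37 °C. Stopped with perchloric acid; benzaldehyde measured by reverse-phase HPLC with UV 254 nm. IC50 from sigmoidal log dose–response fit; triplicate, mean ± SD.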

[2] = biological target: T2, Amine oxidase [flavin-containing] A (Homo sapiens, UniProt P21397); experiment: Inhibition of human recombinant MAOA expressed in insect cells assessed as oxidation of kynuramine substrate measured after additional substrate added after 90 mins incubation; conditions: 1.5 h
T2 sequence (P21397 whole entry): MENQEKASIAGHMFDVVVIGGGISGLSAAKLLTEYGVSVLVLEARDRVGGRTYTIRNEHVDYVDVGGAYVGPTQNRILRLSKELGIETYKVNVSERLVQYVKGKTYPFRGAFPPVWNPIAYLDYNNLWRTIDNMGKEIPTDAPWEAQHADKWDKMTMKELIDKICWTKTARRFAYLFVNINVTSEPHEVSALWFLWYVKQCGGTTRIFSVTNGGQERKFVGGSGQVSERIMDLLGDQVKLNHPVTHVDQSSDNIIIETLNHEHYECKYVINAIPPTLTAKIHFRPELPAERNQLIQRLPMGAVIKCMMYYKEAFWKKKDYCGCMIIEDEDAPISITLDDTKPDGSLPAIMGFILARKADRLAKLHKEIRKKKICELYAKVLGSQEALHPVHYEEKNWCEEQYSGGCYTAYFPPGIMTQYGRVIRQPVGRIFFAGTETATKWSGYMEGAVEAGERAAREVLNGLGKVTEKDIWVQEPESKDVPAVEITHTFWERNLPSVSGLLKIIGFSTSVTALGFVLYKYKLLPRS

[3] = biological target: T2, Amine oxidase [flavin-containing] A; experiment: Inhibition of human recombinant MAOA expressed in insect cells using kynuramine substrate after 60 mins
[4] = organism: Homo sapiens; experiment: Selectivity index, ratio of IC50 for human recombinant MAOB to IC50 for human recombinant MAOA
In short: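 MAO-A (0.005 mg/mL; 150 μM kynuramine, 60 min, 37 °C, […]) and MAO-B (0.01 mg/mL; 1000 μM benzylamine, 30 min, 37 °C, perchloric acid stop, benzaldehyde by HPLC-UV at 254 nm) in isotonic 0.1 M phosphate pH 7.4. Inhibitor 0–7000 μM. IC50s from sigmoidal log curves in triplicate. SI = MAO-B IC50 / MAO-A IC50.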

[5] = biological target: T2, Amine oxidase [flavin-containing] A; experiment: Competitive inhibition of human recombinant MAO-A assessed as dissociation constant for enzyme-inhibitor complex by Lineweaver-Burk plot analysis
In short: (§1)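 Human recombinant MAO-A (0.005 mg/mL) in 0.1 M sodium phosphate pH 7.4 made isotonic with NaCl, 37 °C, 30 min. Initial oxidation rates at four kynuramine levels (50–150 µM) without or with four inhibitor concentrations (range per compound, 5–1000 µM). Ki from Lineweaver–Burk plots and replots by linear regression; triplicate.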

[6] = biological target: T2, Amine oxidase [flavin-containing] A; experiment: Inhibition of human recombinant MAOA expressed in insect cells assessed as oxidation of kynuramine substrate at 2 mM measured after additional enzyme added after 120 mins incubation; conditions: 2 h, 2000 µM
In short: (§2)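 Recombinant human MAO-A incubated with kynuramine, with or without inhibitor. Product formation followed over time. A second equivalent of substrate (150 µM kynuramine) added at 90 min and fresh enzyme added at 120 min.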

[7] = biological target: T2, Amine oxidase [flavin-containing] A; experiment: Competitive inhibition of human recombinant MAO-A assessed as dissociation constant for enzyme-inhibitor-substrate complex by Lineweaver-Burk plot analysis; in short: as §1
[8] = biological target: T2, Amine oxidase [flavin-containing] A; experiment: Inhibition of human recombinant MAOA expressed in insect cells assessed as oxidation of kynuramine substrate at 2 mM measured after additional substrate added after 90 mins incubation; conditions: 1.5 h; in short: as §2
[9] = biological target: T2, Amine oxidase [flavin-containing] A; experiment: Inhibition of human recombinant MAOA expressed in insect cells assessed as formation of 4-hydroxyquinoline at 0.5 uM preincubated for 1 hr before kynuramine substrate measured after 12 hrs of dialysis
In short: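 MAO-A (0.005 mg/mL) in 0.1 M sodium phosphate pH 7.4 made isotonic with NaCl, preincubated 1 h at 37 °C without substrate with inhibitor (final volume 1 mL), then dialyzed overnight at 0 °C against 250 mL buffer. Activity in dialysate read as product formation at 310 nm with 150 μM kynuramine over 60 min at 37 °C. 4-Hydroxyquinoline quantified by calibration curve. Means ± SD, n = 3.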

[10] = biological target: T2, Amine oxidase [flavin-containing] A; experiment: Uncompetitive inhibition of human recombinant MAO-A assessed as dissociation constant for enzyme-inhibitor complex by Lineweaver-Burk plot analysis; in short: as §1
[11] = system: Mus musculus; experiment: Neurotoxicity in C57BL/6J mouse assessed as effect on dopamine level at 25 mg/kg, sc by HPLC analysis; assay type: toxicity, organism-based; parameters: dose 25 mg/kg, route subcutaneous; conditions: in vivo
In short: (§3)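 Female C57BL/6J mice aged 3–4 months, single sc dose, 0.9% saline vehicle, killed 72 h later. Striata homogenised in ice-cold 0.2 M perchloric acid with dihydroxybenzylamine internal standard. Amines measured by C18 reverse-phase HPLC with electrochemical detection, mobile phase pH 3.0.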

[12] = biological target: T2, Amine oxidase [flavin-containing] A; experiment: Inhibition of human recombinant MAOA expressed in insect cells assessed as oxidation of kynuramine substrate at 500 uM measured after additional enzyme added after 120 mins incubation; conditions: 2 h; in short: as §2
[13] = biological target: T2, Amine oxidase [flavin-containing] A; experiment: Inhibition of human recombinant MAOA expressed in insect cells assessed as oxidation of kynuramine substrate at 500 uM measured after additional substrate added after 90 mins incubation; conditions: 1.5 h; in short: as §2
[14] = system: Mus musculus; experiment: Neurotoxicity in C57BL/6J mouse assessed as reduction of striatal tyrosine hydroxylase level at 25 mg/kg, sc after 72 hrs by ELISA; assay type: toxicity, organism-based; parameters: dose 25 mg/kg, route subcutaneous; conditions: in vivo
In short: (§4)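 Female C57BL/6J mice aged 3–4 months, single sc dose, 0.9% saline vehicle, killed 72 h post-dose. Striatum homogenised in hot 1% SDS. GFAP or TH measured by detergent-based sandwich ELISA.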

[15] = system: Mus musculus; experiment: Neurotoxicity in C57BL/6J mouse assessed as effect on serotonin level at 25 mg/kg, sc by HPLC analysis; assay type: toxicity, organism-based; parameters: dose 25 mg/kg, route subcutaneous; conditions: in vivo; in short: as §3
[16] = biological target: T2, Amine oxidase [flavin-containing] A; experiment: Inhibition of human recombinant MAOA expressed in insect cells assessed as oxidation of kynuramine substrate at 500 uM up to 90 mins; conditions: 1.5 h; in short: as §2
[17] = system: Mus musculus; experiment: Neurotoxicity in C57BL/6J mouse assessed as increase of striatal GFAP level at 25 mg/kg, sc after 72 hrs by ELISA; assay type: toxicity, organism-based; parameters: dose 25 mg/kg, route subcutaneous; conditions: in vivo; in short: as §4
[18] = biological target: T2, Amine oxidase [flavin-containing] A; experiment: Inhibition of human recombinant MAOA expressed in insect cells assessed as formation of 4-hydroxyquinoline at 500 uM preincubated for 1 hr before kynuramine substrate measured after 1 hr in presence of sodium borohydride
In short: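 MAO-A preincubated 60 min at 37 °C with inhibitor, no substrate. Then 5 µL of 300 mM NaBH4 added and held 15 min at 0 °C. Dialysed overnight at 0 °C against 0.1 M isotonic phosphate buffer pH 7.4. Residual activity: 4-hydroxyquinoline formation at 310 nm with 150 µM kynuramine, 60 min, 37 °C; n = 3.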

[19] = biological target: T2, Amine oxidase [flavin-containing] A; experiment: Inhibition of human recombinant MAOA expressed in insect cells using kynuramine as substrate at 50 uM preincubated up to 40 mins before kynuramine substrate addition measured after 30 mins; conditions: 0.5 h
In short: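 MAO-A preincubated at 37 °C in 0.1 M isotonic phosphate buffer pH 7.4 with inhibitor, or buffer control, for […]. Diluted 50-fold into buffer containing kynuramine, then incubated 30 min. Activity is % of control; mean ± SD, n = 3.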

Row | Compound | inhibition (INH) [2] | IC50 [1] | IC50 [3] | Ratio IC50 [4] | other results
1 | c1ccc(CCN2CCCCC2)cc1 [1-PHENETHYLPIPERIDINE] | – | 762 µM | 757 µM | 1 | Ki [5]: 121 µM; inhibition (INH) [6]: Active; Ki [7]: 3680 µM; inhibition (INH) [8]: Active
2 | C#CCN(C)CCCOc1ccc(Cl)cc1Cl [CLORGILINE] | – | – | – | – | inhibition (INH) [9]: Active
3 | COc1ccc(CCN2CC=CCC2)cc1OC | Not Active | 1360 µM | 111 µM | 12.3 | –
4 | C1=CCN(CCc2ccccc2)CC1 | – | 1180 µM | 41.3 µM | 28.7 | IC50 [10]: 45.4 µM; Ki [10]: 9.2 µM; Activity [11]: Non-toxic; inhibition (INH) [12]: Active; inhibition (INH) [13]: Active; Activity [14]: Non-toxic; Activity [15]: Non-toxic; inhibition (INH) [16]: Active; Activity [17]: Non-toxic; inhibition (INH) [18]: Not Active; inhibition (INH) [19]: Active

Now from value to molecule, other results behind:

Row | inhibition (INH) [2] | Compound | IC50 [1] | IC50 [3] | Ratio IC50 [4] | other results
5 | Not Active | C1=CCN(CCCc2ccccc2)CC1 | 812 µM | 86.1 µM | 9.4 | –
6 | Not Active | C1=CCN(Cc2ccccc2)CC1 | 6540 µM | 157 µM | 41.6 | –
